Legend:
U87 cells = assay: Cell viability assay; assay type: cell-based, human; conditions: 7 days; for cytotoxicity (in words): U87; for IC50: U87, no MGMT expression, MGMT(−)/MMR(+), Alamar Blue
Outline: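 Cells were cultured in EMEM with 10% FBS and 1% pen-strep (37 °C, 5% CO2), seeded and allowed to adhere 3 h. Test compound was added in DMSO (1% final). After 7 days of incubation, viability was read by Alamar Blue, with raptinal 20 μM as dead control. IC50 taken from dose–response curves; n ≥ 3, SEM.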

T98G cells = assay: Cell viability assay; assay type: cell-based, human; conditions: for cytotoxicity (in words) / IC50: T98G
Outline: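 T98G cells were cultured in EMEM/10% FBS/1% pen-strep at 37 °C, 5% CO2, seeded and allowed to adhere. Where indicated, cells were pretreated 3 h with the MGMT inhibitor O6BG. Test compound was then added in DMSO (1% final). After 7 days, viability was read by Alamar Blue, with raptinal 20 μM as dead control; n ≥ 3, SEM.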

linearized pBR322 DNA = assay: DNA cross-linking/alkylation assay; assay type: biochemical; conditions: linearized pBR322 DNA 150 ng, 37 °C, Tris pH 8.5, 15 h, agarose gel
Outline: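 pBR322 was linearised with EcoRI, purified and taken up in 10 mM Tris-Cl pH 8.5. DNA (150 ng) was incubated with test compound (DMSO, 5% v/v) at 37 °C for 15 h. Cisplatin and MMS served as positive controls. Samples were denatured 15 min at 4 °C in NaOH-containing sucrose/bromophenol blue buffer (no NaOH for non-denatured controls). Gels were run on 1% neutral agarose with ethidium bromide in TBE, 124 V, 1 h.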

GBM cell lines = assay: Cell viability assay; assay type: cell-based; conditions: 7 days
Outline: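 Panel lines were seeded and allowed to adhere 3 h, then dosed with test compound in DMSO (1% final) and incubated at 37 °C, 5% CO2 for 7 days. Viability was read by Alamar Blue, with raptinal 20 μM as dead control. IC50 values are from n ≥ 3, SEM.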

HCT116 cells = assay: Cell viability assay, HCT116; assay type: cell-based
Outline: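 HCT116 cells were grown in RPMI with 10% FBS and 1% pen-strep (37 °C, 5% CO2), seeded and allowed to adhere. Cells were tested with or without O6BG pretreatment. Test compound was added in DMSO (1% final) after 3 h. After 7 days, viability was read by Alamar Blue, with raptinal 20 μM as dead control.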

D341 Med cells = assay: Cell viability assay, D341 Med medulloblastoma; assay type: cell-based; conditions: Homo sapiens, 168 h
Outline: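 D341 Med medulloblastoma cells were grown in EMEM with 20% FBS and 1% pen-strep (37 °C, 5% CO2). Cells were seeded and compound was added in DMSO (1% final) after 3 h. Incubation lasted 7 days, and viability was read by Alamar Blue, with raptinal 20 μM as dead control.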

RKO cells = assay: Cell viability assay, RKO colon cancer; assay type: cell-based
GL261 cells [1] = assay: Cell viability assay, GL261; assay type: cell-based; conditions: Mus musculus, GL261, 168 h
Outline: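 Cells were grown in DMEM with 10% FBS and 1% pen-strep at 37 °C, 5% CO2, seeded and allowed to adhere. After 3 h, test compound was added in DMSO (1% final). Cells were incubated 7 days, and viability was assessed by Alamar Blue, with raptinal 20 μM as dead control.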

GL261 MGMT+ cells = assay: Cell viability assay, GL261 MGMT+; assay type: cell-based, mouse
U118MG cells = assay: Cell viability assay, U118MG; assay type: cell-based; conditions: MGMT-expressing
[2] = Hydrolytic stability studies; assay type: physicochemical; conditions: for hydrolytic stability, percentage of prodrug remaining after 2 h: HPLC
Outline: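 Compound (100 μM) was incubated in PBS at 37 °C, pH 7.4 (also pH 7 and 8). Aliquots taken at set time points were analysed by HPLC. Peak areas were compared with t0 to give percent prodrug remaining, including at 2 h.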

GL261 cells [3] = assay: Quantitation of O6-guanine DNA adducts in cells; assay type: cell-based, mouse; conditions: 100, 300 or 500 μM, 8 h, LC–MS/MS
Outline: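 GL261 cells were plated at 1 × 10^6 per well and exposed to test compound at 100, 300 or 500 μM (1% DMSO) for 8 h. Genomic DNA was extracted, then precipitated with sodium acetate and ethanol. DNA (10 μg) was hydrolysed to deoxynucleosides (37 °C, 6 h). O6-alkyl-dG was quantified by LC–MS/MS against a synthetic standard; n ≥ 3.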

A172 cells = assay: Quantitation of O6-guanine DNA adducts in cells; assay type: cell-based; conditions: A172, MGMT-negative; LC–MS/MS
D54 cells = assay: Quantitation of O6-guanine DNA adducts in cells; assay type: cell-based; conditions: D54, MGMT-negative; LC–MS/MS
[4] = tested on: Salmonella typhimurium TA100 strain; assay: Ames test, TA100; assay type: cell-based; conditions: 30 μM, 5 days, no S9 activation, wells per 96
Outline: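 TA100 S. typhimurium was grown overnight, then dispensed into 96-well plates (microplate Ames format) with test compound, growth medium and colorimetric indicator, without S9 activation. Plates were incubated 5 days, and the number of wells per plate showing revertant growth was scored by colour change.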

[5] = tested on: Escherichia coli WP2 uvrA pKM101 strain; assay: Ames test, WP2 uvrA pKM101; assay type: cell-based; conditions: 30 μM
Outline: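 E. coli WP2 uvrA pKM101 tester strain was run in the 96-well microplate version of the Ames test following the kit maker's instructions. Test compound was added at the indicated concentrations.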

[6] = Assessment of hematological toxicity; assay type: in vivo, CD-1 IGS mice; conditions: mice, single 125 mg/kg IV dose, 7 days
[7] = aqueous solution, PBS, pH 7.4, 37 °C; cited from earlier work
[8] = cited from earlier work
glioblastoma = conditions: GBM patients, TMZ added to RT; cited from earlier work
[9] = same schedule (once-per-day over five days); cited from earlier work
BBB permeability = assay type: in vivo, CD-1 IGS mice; conditions: mice, 25 mg/kg IV, 15 min
Outline: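 CD-1 IGS mice received 25 mg/kg by lateral tail vein in 5% DMSO, 10% Tween-20 and 85% SBE-βCD (30% w/v in water), and were killed at 15 min. Blood was taken, then mice were saline-perfused. Serum was acidified with 8.5% H3PO4. Brains were acidified (0.3% H3PO4), frozen, homogenised and centrifuged. Levels were measured by LC–MS/MS and used for brain:serum ratio; ≥3 mice/cohort.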

GBM = conditions: intracranial murine model of GBM; cited from earlier work
[10] = high MGMT expression, MGMT(+)/MMR(+), 7 days, Alamar Blue

Compound: CC(C)(C)Cn1nnc2c(C(N)=O)ncn2c1=O [Compound 6]
- cytotoxicity (in words) (U87 cells): inactive
- cytotoxicity (in words) (T98G cells; 7 days): inactive

Compound: COS(C)(=O)=O [MMS, methylmethanesulfonate]
- DNA alkylation (in words) (linearized pBR322 DNA): cause DNA streaking

Compound: CC(C)n1nnc2c(C(N)=O)ncn2c1=O [Compound 4]
- cytotoxicity (in words) (U87 cells): inactive
- cytotoxicity (in words) (T98G cells; 7 days): inactive

Compound: NC(=O)c1ncn2c(=O)[nH]nnc12 [Compound 1]
- cytotoxicity (in words) (U87 cells): unable to induce cell death
- cytotoxicity (in words) (T98G cells; 7 days): unable to induce cell death

Compound: N.N.[Cl][Pt][Cl] [cisplatin]
- DNA interstrand cross-linking (in words) (linearized pBR322 DNA): prevent the full denaturation of double-stranded DNA

Compound: Cn1nnc2c(C(N)=O)ncn2c1=O [TMZ, temozolomide]
- IC50 (T98G cells; Homo sapiens, 168 h): > 550 µM
- loss of activity in T98G relative to U87 (T98G cells; IC50 T98G vs U87): > 10 fold
- effect of MGMT inhibitor pretreatment on cell death (T98G cells; T98G pretreated (3 h) with O6BG vs non-pretreated): dramatic potentiation of cell death
- difference in IC50 values between MGMT-negative and positive cell lines (GBM cell lines; expanded GBM panel): > 6 fold
- effect of MGMT inhibitor pretreatment on cytotoxicity (HCT116 cells; HCT116 pretreated with O6BG): negligible potentiation
- IC50 (HCT116 cells; Homo sapiens, HCT-116, 168 h): > 800 µM
- IC50 (D341 Med cells): 460 µM
- IC50 (RKO cells; Homo sapiens): > 1000 µM
- effect of MGMT inhibitor pretreatment on cell death (RKO cells; MGMT-expressing, MGMT inhibitor): cell death potentiation
- IC50 (GL261 cells [1]): 120 µM
- effect of MGMT inhibitor pretreatment on cell death (GL261 MGMT+ cells; GL261 MGMT+ pre-treated with lomeguatrib): potentiation of cell death
- IC50 (GL261 MGMT+ cells; Mus musculus, GL261, 168 h): > 1000 µM
- effect of MGMT inhibitor pretreatment on cell death (U118MG cells): cell death potentiation
- hydrolytic stability, percentage of prodrug remaining after 2 h ([2]; PBS pH 7.4, 37 °C): 40%
- half-life at 100 μM ([2]; PBS, pH 7.4): ~1.5 h
- O6-alkyl-2′-deoxyguanosine adducts (O6-Me-dG for TMZ, O6-Prop-dG for CPZ) (GL261 cells [3]): dose-dependent increase
- O6-dG alkylation adducts (A172 cells): dose-dependent increase in methyl adducts
- O6-dG alkylation adducts (D54 cells): dose-dependent increase in methyl adducts
- revertant (mutated) colonies [4]: 35/96
- mutagenicity (in words) [5]: highly mutagenic
- revertant colonies ([5]; wells per 96): 95/96
- DNA alkylation (in words) (linearized pBR322 DNA): cause DNA streaking
- white blood cell, lymphocyte and neutrophil counts (in words) [6]: depletions in white blood cells, lymphocytes, and neutrophils
- half-life in vitro [7]: 1.5 to 2 h
- half-life in vivo (t1/2) ([8]; human patients, human pharmacokinetics): 1.5 to 2 h
- cerebral spinal fluid concentration as percentage of plasma concentration ([8]; humans, average): about 20%
- overall patient survival (glioblastoma): 15 months
- survival benefit vs RT alone (glioblastoma): ≤ 8 month
- reported MTD [9]: ~ 66 mg/kg

Compound: C#CCn1nnc2c(C(N)=O)ncn2c1=O [Compound 10]
- IC50 (U87 cells): 29 µM
- IC50 (T98G cells; [10]): 77 µM
- IC50 (GBM cell lines; all cell lines of the expanded GBM panel): < 100 µM
- half-life ([2]; PBS pH 7.4, 37 °C): ~ 30 min
- hydrolytic stability, percentage of prodrug remaining after 2 h ([2]; PBS pH 7.4, 37 °C): 8%
- brain:serum ratio (BBB permeability): 0.06 ± 0.01 ng/g:ng/mL
- efficacy in an intracranial efficacy model (in words) (GBM): limited efficacy

Compound: CC(C)(C)n1nnc2c(C(N)=O)ncn2c1=O [Compound 5]
- cytotoxicity (in words) (U87 cells): inactive
- cytotoxicity (in words) (T98G cells; 7 days): inactive

Compound: CCn1nnc2c(C(N)=O)ncn2c1=O [Compound 2]
- IC50 (U87 cells): 470 µM
- cytotoxicity (in words) (U87 cells): much less active than TMZ
- cytotoxicity (in words) (T98G cells; 7 days): much less active than TMZ

Compound: C=CC=O [acrolein]
- DNA alkylation (in words) (linearized pBR322 DNA): no evidence of alkylation
- DNA interstrand cross-linking (in words) (linearized pBR322 DNA): interstrand cross-linking

Compound: NC(=O)c1ncn2c(=O)n(CCCl)nnc12 [MTZ, mitozolomide]
- cytotoxicity (in words) (U87 cells): robust cytotoxicity
- cytotoxicity (in words) (T98G cells; 7 days): robust cytotoxicity

Compound: CC#CCn1nnc2c(C(N)=O)ncn2c1=O [Compound 19]
- IC50 (U87 cells): 37 µM
- IC50 (T98G cells; [10]): 110 µM
- DNA alkylation (in words) (linearized pBR322 DNA): Trace DNA alkylation
- DNA interstrand cross-linking (in words) (linearized pBR322 DNA): definitively absent
